Assay results reported in ChEMBL document CHEMBL1150763, “Discovery of imidazo[1,5-c]imidazol-3-ones: weakly basic, orally active factor Xa inhibitors” (J Med Chem, 2008).

Columns and labels:
[1] = Cmax in cynomolgus monkey in fasted state at 3 mg/kg, po; assay type: ADME, organism-based, Macaca fascicularis; design: dose 3 mg/kg, route oral; settings: in vivo
How it was run: (§1)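 Male animals (SD rats 8 weeks old or cynomolgus monkeys, n = 3), fasted or fed, given 3 mg/kg orally as 0.5% methylcellulose suspension. Blood at 15, 30 min and 1, 2, 4, 8, 24 h (rat tail vein, monkey femoral vein); plasma deproteinized with acetonitrile, diluted in pH 3.0 ammonium formate, analysed by LC/MS/MS in positive ion mode.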

Rattus norvegicus [2] = assay: Effect on bleeding time in Sprague-Dawley rat at 30 mg/kg, po; assay type: functional
How it was run: (§2)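 Male Sprague-Dawley rats (7 weeks old) dosed orally 30 min beforehand, then anaesthetized with pentobarbital; tail transected 2-3 mm from tip, blood blotted every 30 s until bleeding stopped or 30 min elapsed; mean ± SEM, n = 6.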

[3] = Mean residence time in Sprague-Dawley rat in fasted state at 3 mg/kg, po; assay type: ADME, organism-based; design: dose 3 mg/kg, route oral; settings: in vivo; how it was run: as §1
[4] = AUC (0 to 24 hrs) in Sprague-Dawley rat in fasted state at 3 mg/kg, po; assay type: ADME, organism-based; design: time < 24 hr, dose 3 mg/kg, route oral; settings: plasma
How it was run: (§3)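 Male SD (IGS) rats, 8 weeks old, n = 3, fasted or fed; dosed iv at 0.3 mg/kg in DMA/PEG400 or orally at 3 mg/kg as 0.5% methylcellulose suspension. Tail-vein blood drawn 5 min–24 h (iv) or 15 min–24 h (po). Plasma deproteinized with acetonitrile, diluted in 0.01 mol/L HCO₂NH₄ pH 3.0, and quantified by LC/MS/MS in positive ion mode.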

Plasma [5] = assay: Anticoagulant potency in human plasma assessed as concentration required to double the time to clot formation by PT assay; assay type: functional
How it was run: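 Human normal plasma mixed with compound dilutions in DMSO (1.5 µL into 48.5 µL), preincubated 4 min at 37 °C, clotting started with thromboplastin and timed on an automatic coagulometer. Prolongation relative to DMSO; concentration doubling clotting time derived by least-squares regression; mean of duplicates.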

[6] = Inhibition of trypsin
[7] = Cmax in Sprague-Dawley rat in fed state at 3 mg/kg, po; assay type: ADME, organism-based; design: dose 3 mg/kg, route oral; settings: in vivo; how it was run: as §1
CYP3A4 = CYP3A4 (Homo sapiens, UniProt P08684); assay: Inhibition of CYP3A4 expressed in human B-lymphoblastoid cells at 10 uM; assay type: ADME, cell-based
How it was run: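 Recombinant CYP3A4 (10 nM, from CYP3A4-expressing human B-lymphoblastoid cells) incubated with 100 µM testosterone and 10 µM test compound for 30 min at 37 °C; 6β-hydroxytestosterone formation quantified by HPLC-UV.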

[8] = Mean residence time in Sprague-Dawley rat in fed state at 0.3 mg, iv; assay type: ADME, organism-based; settings: in vivo
How it was run: (§4)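 Male SD rats (8 weeks old) or cynomolgus monkeys, n = 3, given 0.3 mg/kg intravenously in DMA/PEG400. Blood sampled at 5, 10, 15, 30 min and 1, 2, 4, 8, 24 h (rat tail vein, monkey femoral vein); acetonitrile-deproteinized plasma diluted in pH 3.0 ammonium formate and quantified by LC/MS/MS.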

[9] = Total clearance in cynomolgus monkey in fed state at 0.3 mg, iv; assay type: ADME, organism-based, Macaca fascicularis; settings: in vivo; how it was run: as §4
[10] = AUC (0 to 24 hrs) in Sprague-Dawley rat in fed state at 0.3 mg, iv; assay type: ADME, organism-based; design: time < 24 hr, dose 0.3 mg, route intravenous; settings: plasma; how it was run: as §3
[11] = AUC (0 to 24 hrs) in Sprague-Dawley rat in fed state at 3 mg/kg, po; assay type: ADME, organism-based; design: time < 24 hr, dose 3 mg/kg, route oral; settings: plasma; how it was run: as §3
[12] = Volume of distribution in steady state in Sprague-Dawley rat in fed state at 0.3 mg, iv; assay type: ADME, organism-based; settings: in vivo, read-out: Vdss; how it was run: as §4
[13] = Cmax in Sprague-Dawley rat in fasted state at 3 mg/kg, po; assay type: ADME, organism-based; design: dose 3 mg/kg, route oral; settings: in vivo; how it was run: as §1
[14] = AUC (0 to 24 hrs) in cynomolgus monkey in fasted state at 3 mg/kg, po; assay type: ADME, organism-based, Macaca fascicularis; design: time < 24 hr, dose 3 mg/kg, route oral; settings: plasma
How it was run: (§5)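 Male cynomolgus monkeys, n = 3, fasted or fed; single dose iv 0.3 mg/kg (DMA/PEG400) or po 3 mg/kg (0.5% methylcellulose suspension). Femoral-vein blood sampled 5 min–24 h after iv, 15 min–24 h after oral. Plasma deproteinized with acetonitrile, supernatant diluted in 0.01 mol/L HCO₂NH₄ pH 3.0, drug measured by LC/MS/MS.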

[15] = Total clearance in Sprague-Dawley rat in fed state at 0.3 mg, iv; assay type: ADME, organism-based; settings: in vivo; how it was run: as §4
Prothrombin = Prothrombin (Homo sapiens, UniProt P00734); assay: Inhibition of thrombin
[16] = Tmax in Sprague-Dawley rat in fed state at 3 mg/kg, po; assay type: ADME, organism-based; design: dose 3 mg/kg, route oral; settings: in vivo; how it was run: as §1
[17] = Tmax in cynomolgus monkey in fed state at 3 mg/kg, po; assay type: ADME, organism-based, Macaca fascicularis; design: dose 3 mg/kg, route oral; settings: in vivo; how it was run: as §1
[18] = Bioavailability in cynomolgus monkey in fed state at 3 mg/kg, po; assay type: ADME, organism-based, Macaca fascicularis; settings: in vivo
How it was run: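 Male cynomolgus monkeys, fed, given 3 mg/kg orally as 0.5% methylcellulose suspension and 0.3 mg/kg iv in DMA/PEG400 (n = 3); femoral vein plasma sampled to 24 h, deproteinized with acetonitrile and quantified by LC/MS/MS.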

[19] = Volume of distribution in steady state in cynomolgus monkey in fed state at 0.3 mg, iv; assay type: ADME, organism-based, Macaca fascicularis; settings: in vivo, read-out: Vdss; how it was run: as §4
[20] = Bioavailability in Sprague-Dawley rat in fed state at 3 mg/kg, po; assay type: ADME, organism-based; settings: in vivo
How it was run: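 Male SD (IGS) rats, 8 weeks old, n = 3, fed or fasted. Dosed iv at 0.3 mg/kg in DMA/PEG400 and po at 3 mg/kg as a 0.5% methylcellulose suspension. Tail-vein blood taken at 15, 30 min and 1, 2, 4, 8, 24 h after oral dosing (iv adds 5 and 10 min). Plasma deproteinized with acetonitrile and assayed by LC/MS/MS.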

Plasma [21] = assay: Anticoagulant potency in mouse plasma assessed as concentration required to double the time to clot formation by PT assay; assay type: functional
[22] = Mean residence time in cynomolgus monkey in fasted state at 3 mg/kg, po; assay type: ADME, organism-based, Macaca fascicularis; design: dose 3 mg/kg, route oral; settings: in vivo; how it was run: as §1
[23] = Cmax in cynomolgus monkey in fed state at 3 mg/kg, po; assay type: ADME, organism-based, Macaca fascicularis; design: dose 3 mg/kg, route oral; settings: in vivo; how it was run: as §1
physchem = settings: buffer, pH 7.4
[24] = Tmax in Sprague-Dawley rat in fasted state at 3 mg/kg, po; assay type: ADME, organism-based; design: dose 3 mg/kg, route oral; settings: in vivo; how it was run: as §1
[25] = Mean residence time in Sprague-Dawley rat in fed state at 3 mg/kg, po; assay type: ADME, organism-based; design: dose 3 mg/kg, route oral; settings: in vivo; how it was run: as §1
[26] = Mean residence time in cynomolgus monkey in fed state at 0.3 mg, iv; assay type: ADME, organism-based, Macaca fascicularis; settings: in vivo; how it was run: as §4
[27] = AUC (0 to 24 hrs) in cynomolgus monkey in fed state at 3 mg/kg, po; assay type: ADME, organism-based, Macaca fascicularis; design: time < 24 hr, dose 3 mg/kg, route oral; settings: plasma; how it was run: as §5
[28] = Cmin in Sprague-Dawley rat in fed state at 0.3 mg, iv after 5 mins; assay type: ADME, organism-based; settings: in vivo, read-out: Cmin; how it was run: as §4
Plasminogen = Plasminogen (Homo sapiens, UniProt P00747); assay: Inhibition of plasmin
[29] = Tmax in cynomolgus monkey in fasted state at 3 mg/kg, po; assay type: ADME, organism-based, Macaca fascicularis; design: dose 3 mg/kg, route oral; settings: in vivo; how it was run: as §1
[30] = Cmin in cynomolgus monkey in fed state at 0.3 mg, iv after 5 mins; assay type: ADME, organism-based, Macaca fascicularis; settings: in vivo, read-out: Cmin; how it was run: as §4
[31] = Mean residence time in cynomolgus monkey in fed state at 3 mg/kg, po; assay type: ADME, organism-based, Macaca fascicularis; design: dose 3 mg/kg, route oral; settings: in vivo; how it was run: as §1
[32] = AUC (0 to 24 hrs) in cynomolgus monkey in fed state at 0.3 mg, iv; assay type: ADME, organism-based, Macaca fascicularis; design: dose 0.3 mg, time < 24 hr, route intravenous; settings: plasma; how it was run: as §5
[33] = Basicity, pKa by titration method; assay type: physicochemical
Rattus norvegicus [34] = assay: Effect on bleeding time in Sprague-Dawley rat at 100 mg/kg, po; assay type: functional; how it was run: as §2
[35] = biological target: Tissue-type plasminogen activator (Homo sapiens, UniProt P00750); assay: Inhibition of tPA
Rattus norvegicus [36] = assay: Effect on bleeding time in Sprague-Dawley rat at 1 mg/kg, po; assay type: functional
How it was run: (§6)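 Male Sprague-Dawley rats (7 weeks old) dosed orally 18 h before measurement, then anesthetized with sodium pentobarbital. Tail transected 2-3 mm from the tip; blood blotted with filter paper every 30 s until bleeding stopped or 30 min elapsed. Bleeding time given as mean ± SEM, n = 6, compared with a vehicle group by one-tailed Shirley-Williams' test.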

Rattus norvegicus [37] = assay: Effect on bleeding time in Sprague-Dawley rat at 0.3 mg/kg, po; assay type: functional; how it was run: as §6

Sequence of Plasminogen (P00747 97-580 limits assumed): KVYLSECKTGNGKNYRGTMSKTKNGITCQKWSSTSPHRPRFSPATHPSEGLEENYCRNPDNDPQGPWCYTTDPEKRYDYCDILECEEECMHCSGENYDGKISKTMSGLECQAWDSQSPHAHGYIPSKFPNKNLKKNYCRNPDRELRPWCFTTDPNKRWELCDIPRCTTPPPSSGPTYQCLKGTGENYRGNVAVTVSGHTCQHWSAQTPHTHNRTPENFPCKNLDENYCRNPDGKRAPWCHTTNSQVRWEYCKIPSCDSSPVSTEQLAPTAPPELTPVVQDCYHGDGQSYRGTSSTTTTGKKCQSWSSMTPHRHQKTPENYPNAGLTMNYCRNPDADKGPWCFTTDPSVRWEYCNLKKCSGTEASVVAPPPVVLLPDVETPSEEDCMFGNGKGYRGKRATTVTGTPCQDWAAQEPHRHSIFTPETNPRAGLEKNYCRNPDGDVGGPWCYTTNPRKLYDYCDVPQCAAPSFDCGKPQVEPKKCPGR
Sequence of Plasminogen (P00747 581-810 limits assumed): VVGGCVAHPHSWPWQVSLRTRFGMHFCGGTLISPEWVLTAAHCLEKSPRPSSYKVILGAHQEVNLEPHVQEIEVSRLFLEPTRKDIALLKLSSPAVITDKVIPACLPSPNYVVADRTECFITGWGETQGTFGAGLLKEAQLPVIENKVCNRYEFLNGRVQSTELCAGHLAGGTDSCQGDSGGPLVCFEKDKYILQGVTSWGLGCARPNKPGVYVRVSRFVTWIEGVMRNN
Sequence of CYP3A4 (P08684 whole entry): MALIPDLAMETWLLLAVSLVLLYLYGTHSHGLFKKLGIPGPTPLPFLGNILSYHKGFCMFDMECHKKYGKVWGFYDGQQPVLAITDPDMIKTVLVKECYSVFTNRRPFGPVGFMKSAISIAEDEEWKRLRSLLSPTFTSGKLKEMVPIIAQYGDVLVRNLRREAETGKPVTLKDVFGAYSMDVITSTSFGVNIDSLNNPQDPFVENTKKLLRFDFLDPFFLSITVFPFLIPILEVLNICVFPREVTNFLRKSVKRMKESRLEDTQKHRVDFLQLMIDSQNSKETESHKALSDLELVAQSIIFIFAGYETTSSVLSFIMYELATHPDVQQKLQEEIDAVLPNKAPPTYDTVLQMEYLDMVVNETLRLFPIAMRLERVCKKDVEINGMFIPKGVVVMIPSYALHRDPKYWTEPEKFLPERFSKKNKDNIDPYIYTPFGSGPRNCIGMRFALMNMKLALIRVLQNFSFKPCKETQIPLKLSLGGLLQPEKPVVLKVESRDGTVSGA
Sequence of Tissue-type plasminogen activator (P00750 whole entry): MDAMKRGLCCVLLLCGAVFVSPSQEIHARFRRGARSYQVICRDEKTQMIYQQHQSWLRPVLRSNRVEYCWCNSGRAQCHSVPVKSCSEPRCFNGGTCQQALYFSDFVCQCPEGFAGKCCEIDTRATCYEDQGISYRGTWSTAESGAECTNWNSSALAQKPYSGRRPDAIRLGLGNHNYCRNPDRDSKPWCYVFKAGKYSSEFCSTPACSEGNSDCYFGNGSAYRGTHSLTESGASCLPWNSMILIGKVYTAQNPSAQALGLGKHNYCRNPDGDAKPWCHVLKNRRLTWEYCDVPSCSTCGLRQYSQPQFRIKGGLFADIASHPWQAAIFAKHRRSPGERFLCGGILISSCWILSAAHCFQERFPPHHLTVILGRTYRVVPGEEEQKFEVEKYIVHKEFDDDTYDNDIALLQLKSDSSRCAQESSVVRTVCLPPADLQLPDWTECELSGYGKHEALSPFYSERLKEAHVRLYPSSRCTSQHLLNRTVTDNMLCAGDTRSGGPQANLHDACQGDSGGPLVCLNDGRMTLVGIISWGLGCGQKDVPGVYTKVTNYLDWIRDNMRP

## Cc1ncc2n1C(=O)N(C1CCN(C(=O)CCS(=O)(=O)c3ccc4cc(Cl)ccc4c3)CC1)C2
[1]
  Cmax: 1200 ng/mL
Rattus norvegicus [2]
  Time: 490 s
[3]
  MRT: 1.5 h
[4]
  AUC(0-t) at 24 h: 417 ng·h/mL
Plasma [5]
  Activity: 1 µM
[6]
  Ki: > 60 µM
[7]
  Cmax: 145 ng/mL
CYP3A4
  inhibition at 10 µM: 23%
[8]
  MRT: 0.7 h
[9]
  clearance: 9.02 mL/min/kg
[10]
  AUC(0-t) at 24 h: 245 ng·h/mL
[11]
  AUC(0-t) at 24 h: 597 ng·h/mL
[12]
  Vd: 0.888 L/kg
[13]
  Cmax: 570 ng/mL
[14]
  AUC(0-t) at 24 h: 2120 ng·h/mL
[15]
  clearance: 20.8 mL/min/kg
Prothrombin
  Ki: 6.2 µM
[16]
  Tmax: 1.2 h
[17]
  Tmax: 2.3 h
[18]
  bioavailability: 46%
[19]
  Vd: 0.556 L/kg
[20]
  bioavailability: 24%
Plasma [21]
  Activity: 2 µM
[22]
  MRT: 1.6 h
[23]
  Cmax: 269 ng/mL
physchem
  logD: 2.3
[24]
  Tmax: 0.3 h
[25]
  MRT: 3.6 h
[26]
  MRT: 1 h
[27]
  AUC(0-t) at 24 h: 2590 ng·h/mL
[28]
  concentration at 5 min: 291 ng/mL
Plasminogen
  Ki: > 60 µM
[29]
  Tmax: 0.8 h
[30]
  concentration at 5 min: 612 ng/mL
[31]
  MRT: 7 h
[32]
  AUC(0-t) at 24 h: 565 ng·h/mL
[33]
  pKa: 5
Rattus norvegicus [34]
  Time: 1040 s
[35]
  Ki: > 60 µM

## CC(=O)CC(c1ccccc1)c1c(O)c2ccccc2oc1=O (stereo unspecified) [WARFARIN]
Rattus norvegicus [36]
  Time: 1590 s
Rattus norvegicus [37]
  Time: 445 s
